# XiGFP reactiv – X-chromosome reactivation activator. XiGFP mouse fibroblasts, % GFP-positive cells imaging, 3 d; cells co-treated with 5-aza-dC sensitizer; scaled so ellipticine positive control = 100%. activation, % at 7.58 µM. 360,000 tested, 0.055% active. AID 743238;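 active = mean normalized replicate activation at least 10% and every replicate at or above 10%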
#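 System: XiGFP fibroblasts, SV40-immortalized. Medium: DMEM plus 5-aza-dC sensitizer. Doses: single point. Timing: 3 d treatment, 15 min room-temperature fixation. Control set: ellipticine 6 µM.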
# SR-BI DiI inh – blocks mouse SR-BI lipid uptake from DiI-HDL | Q61009 | ldlA[mSR-BI] CHO cells, DiI-HDL uptake fluorescence, 3 h | inhibition, % at 12.5 µM | 320,000 tested, 0.96% active;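 active = mean replicate inhibition of at least 70% and a set share of replicates each scoring 70 or more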
# Target sequence (Q61009 whole entry, looked up): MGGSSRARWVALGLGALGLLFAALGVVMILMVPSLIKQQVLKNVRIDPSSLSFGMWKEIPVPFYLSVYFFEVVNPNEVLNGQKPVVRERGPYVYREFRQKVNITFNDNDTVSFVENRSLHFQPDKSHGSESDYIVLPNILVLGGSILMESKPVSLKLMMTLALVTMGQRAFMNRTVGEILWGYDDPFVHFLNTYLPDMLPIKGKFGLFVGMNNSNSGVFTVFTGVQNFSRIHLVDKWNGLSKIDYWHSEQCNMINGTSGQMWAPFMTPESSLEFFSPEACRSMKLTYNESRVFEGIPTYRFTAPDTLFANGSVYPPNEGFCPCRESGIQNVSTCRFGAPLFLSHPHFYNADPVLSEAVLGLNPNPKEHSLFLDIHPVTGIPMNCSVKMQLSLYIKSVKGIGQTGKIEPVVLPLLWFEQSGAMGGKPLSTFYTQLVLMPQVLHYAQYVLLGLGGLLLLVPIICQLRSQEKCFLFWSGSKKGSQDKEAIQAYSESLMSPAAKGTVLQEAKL
# Ecoli rRNA inh – selective bacterial rRNA inhibition in E. coli | E. coli WT GFP vs humanized-ribosome RFP mutants, fluorescence, 24 h; hits give low values; DMSO median 0, no signal -100 | GFP signal change (wild-type ribosome), % (concentration not given with the values) | 350,000 tested, 1.6% active | AID 720706;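 active = significant combined selectivity score with lowered wild-type GFP, culture density cut under 30%, mutant RFP and density less affected; inactive = any of these conditions unmet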
# SR-BI DiI-HDL act – enhances SR-BI lipid uptake from DiI-HDL | AID 504775 | 320,000 tested, 0.096% active | CHO ldlA[mSR-BI] cells, DiI-HDL uptake fluorescence, 3 h; 100 = double the neutral-control signal | activation, % at 12.5 µM;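 active = mean replicate activation of at least 60% and every replicate at or above 60%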
#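 Test system: SR-BI-overexpressing, LDLR-lacking CHO cells. Measured by: DiI fluorescence, bottom read. Medium: Ham's F12 with 0.5% BSA, HEPES 25 mM, pH 7.4. Timing: 3 h uptake period with compound, 37 °C.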
# dFosB act – mouse delta FosB homodimer activation; P13346; purified delta FosB, TAMRA-CDK5 oligo fluorescence polarization; percent of positive-control signal above neutral wells; activation, % at 25 µM; 340,000 tested, 0.99% active; AID 493131;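 active = mean activation above about 17%, with every replicate also reaching it, limit read from the data, passing the limit was not always enough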
# PvdQ acylase – blocks Pseudomonas aeruginosa PvdQ acylase activity; AID 488965; purified PvdQ acylase, fluorescence plate reader; 340,000 tested, 0.063% active; inhibition, % at 10 µM; in the data active = inhibition above about 30%, passing the limit was not always enough
# A number is an active result; . = inactive; / = no result given. This is a sample that favours compounds with a hit; in the whole collection about 2.6% have one here.
SMILES,XiGFP reactiv,SR-BI DiI inh,Ecoli rRNA inh,SR-BI DiI-HDL act,dFosB act,PvdQ acylase
COc1ccc(N2CCN(c3ccc(NC(=O)c4ccc5c(c4)OCO5)cc3C#N)CC2)cc1,/,.,/,.,.,.
CCN1CCN(Cc2ccc(NC(=O)c3cc(NC(=O)C4=NN(c5ccccc5)C(=O)C4)cc(OC)c3)cc2C(F)(F)F)CC1,.,.,.,.,60,.
CCn1c(SCc2ccccc2)nc2ccccc2c1=O,.,.,-32.2,.,.,.
CCN(CCN(C)C)C(=O)C1CCN(S(=O)(=O)c2c(C)noc2/C=C/c2ccccc2F)CC1,.,.,.,.,.,.
O=[N+]([O-])c1ccccc1N/N=C/c1ccccc1,.,.,.,.,.,.
CCCN(C)C[C@@H]1OCCCC[C@@H](C)Oc2ccc(NS(=O)(=O)c3ccc(Cl)cc3)cc2C(=O)N([C@H](C)CO)C[C@@H]1C,.,/,.,/,/,/
Cc1cc2oc(C(=O)N(Cc3cccs3)C3CCS(=O)(=O)C3)cc(=O)c2cc1Cl (stereo unspecified),.,.,-21.3,.,.,.
CCCc1nnc(NC(=O)CCN2C(=O)c3ccccc3C2=O)s1,/,.,/,.,19.5,.
Cc1cccc(S(=O)(=O)N2CCCCN3[C@H](C2)[C@H](c2ccc(C#CC(C)C)cc2)[C@@H]3CO)c1,.,/,.,/,/,/
C[C@@H]1CN([C@@H](C)CO)C(=O)c2cc(NC(=O)Cc3ccccc3)ccc2O[C@H]1CN(C)S(C)(=O)=O,.,/,.,/,/,/
Cc1cccc(S(=O)(=O)N2CCCCN3[C@@H](CO)[C@H](c4ccc(C#CC(C)C)cc4)[C@@H]3C2)c1,.,/,-42.1,/,/,/
COc1ccccc1/C=N/NC(=O)c1ccc(N(C)S(=O)(=O)c2ccccc2)cc1,.,83.6,.,.,.,.
O=C(Nc1ccc(N2CCN(C(=O)c3ccco3)CC2)cc1)c1ccc([N+](=O)[O-])cc1Cl,.,.,.,.,.,.
Cn1ncc2c(NCCc3ccccc3)nc(Cl)nc21,.,.,.,.,.,.
CCOC(=O)C1CCN(c2c([N+](=O)[O-])c(C(Cl)Cl)nn2-c2ccccc2)CC1,/,.,/,.,.,.
CCOc1ccccc1N1CCN(c2nc3ccccc3nc2C(C#N)C(=O)OC)CC1 (stereo unspecified),/,75.2,/,.,.,.
COCCn1c(SCC(=O)Nc2cccnc2Cl)nc2ccccc21,.,.,.,.,.,.
COc1ccc2[nH]c3c(=O)n(CCCCC(=O)NCCN4CCCC4)c(=S)[nH]c3c2c1,/,.,-28.9,.,.,.
CCn1cc(C(=O)C(F)(F)F)c2ccccc21,/,.,/,.,.,.
O=C(O)c1cc(NN=C2c3ccccc3-c3ccccc32)ccc1Cl,/,.,.,.,.,.
O=C(/C=C/c1ccc(S(=O)(=O)N2CCOCC2)cc1)Nc1cc(F)ccc1F,.,.,.,.,.,.
O=C(Nc1cccc(S(=O)(=O)N2CCCCC2)c1)c1cc2ccccc2o1,.,.,-24,.,.,.
CCC1CCCCN1C(=O)C1CC(c2cc(Cl)c(OC)cc2OC)=NO1 (stereo unspecified),/,.,/,.,.,.
O=C(/C=C/c1cccc(F)c1)Nc1cc(S(=O)(=O)N2CCOCC2)ccc1Cl,.,.,-17,.,.,.
O=C(c1ccc(Cl)cc1)N1CCN(c2cccc3[nH]ccc23)CC1,.,.,-25,.,.,.
SMILES,XiGFP reactiv,SR-BI DiI inh,Ecoli rRNA inh,SR-BI DiI-HDL act,dFosB act,PvdQ acylase
O=C(/C=C/c1ccc(O)c(O)c1)c1ccccc1O,.,.,-32,.,.,.
C=C(C)Cn1c(N2CCCC2)nc2c1c(=O)n(C)c(=O)n2C,.,/,.,/,.,.
O=C(N/N=C/c1cn(-c2ccccc2)nc1-c1ccc(F)cc1)c1ccc(Br)o1,/,87,/,.,.,.
CCn1ncc(C(=O)Nc2ccc([N+](=O)[O-])cc2OC)c1C,.,.,/,.,.,.
COc1cc2c(cc1OC)CN(c1ccc([N+](=O)[O-])cc1Cl)CC2,.,80.1,.,.,.,.
CCn1c2ccccc2c2cc(/C=N/NC(=O)c3ccncc3)ccc21,.,.,-36,.,.,.
C/C(=N\NC(N)=O)C1(C)CCCCC1,/,.,/,.,.,.

# Source: PubChem
